Data reported in ChEMBL document CHEMBL1133650, “Gold(III) complexes as potential antitumor agents: solution chemistry and cytotoxic properties of some selected gold(III) compounds” (J Med Chem, 2000).

Experiments:
[1] = test system: A2780; experiment: cytotoxic activity toward A2780 ovarian human cell line sensitive (S) to cisplatin in experiment 3; format: functional, cell-based
Summary of the method: (§1)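 Cisplatin-sensitive parental A2780/S human ovarian carcinoma cells, grown in RPMI 1640 with FBS at 37 °C under 5% CO2 and subcultured twice weekly. Exponentially growing cells were treated for 72 h, and growth inhibition was measured by sulforhodamine B assay in RPMI 1640 + 5% FBS. IC50 is the mean ± SE of ≥3 determinations, or the mean of two.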

[2] = test system: A2780; experiment: cytotoxic activity toward A2780 ovarian human cell line resistant (R) to cisplatin in experiment 3; format: functional, cell-based
Summary of the method: (§2)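 A2780/R human ovarian carcinoma cells, made cisplatin-resistant by repeated weekly 1-h exposure of the parental line to 50 μM cisplatin, kept in RPMI 1640 with FBS at 37 °C and 5% CO2. Exponentially growing cells were exposed to compound for 72 h, and growth was read by SRB assay in RPMI 1640 + 5% FBS. IC50 is the mean ± SE of at least three determinations, or the mean of two.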

[3] = Ratio of cytotoxic activity against resistant cell line to that of sensitive cell line; format: functional
[4] = test system: A2780; experiment: cytotoxic activity toward A2780 ovarian human cell line resistant (R) to cisplatin in experiment 2; format: functional, cell-based
[5] = test system: A2780; experiment: cytotoxic activity toward A2780 ovarian human cell line sensitive (S) to cisplatin in experiment 1; format: functional, cell-based; summary of the method: as §1
[6] = test system: A2780; experiment: cytotoxic activity toward A2780 ovarian human cell line sensitive (S) to cisplatin in experiment 2; format: functional, cell-based
[7] = test system: A2780; experiment: cytotoxic activity toward A2780 ovarian human cell line resistant (R) to cisplatin in experiment 5; format: functional, cell-based; summary of the method: as §2
[8] = test system: A2780; experiment: cytotoxic activity toward A2780 ovarian human cell line sensitive (S) to cisplatin in experiment 5; format: functional, cell-based; summary of the method: as §1
[9] = test system: A2780; experiment: cytotoxic activity toward A2780 ovarian human cell line resistant (R) to cisplatin in experiment 8; format: functional, cell-based; summary of the method: as §2
[10] = test system: A2780; experiment: cytotoxic activity toward A2780 ovarian human cell line sensitive (S) to cisplatin in experiment 8; format: functional, cell-based; summary of the method: as §1
[11] = test system: L1210; experiment: Cytotoxicity measured against L1210 cell line; format: functional, cell-based, Mus musculus
[12] = test system: A2780; experiment: cytotoxic activity toward A2780 ovarian human cell line sensitive (S) to cisplatin; format: functional, cell-based; summary of the method: as §1

c1cnc2c(c1)ccc1cccnc12 [PHENANTHROLINE]
IC50 ([1]; Homo sapiens, A2780): 3.66 µM | IC50 ([2]; Homo sapiens, A2780): 2.73 µM | Ratio [3]: 0.75

c1ccc(-c2cccc(-c3ccccn3)n2)nc1 [TERPYRIDINE]
IC50 ([4]; Homo sapiens, A2780): 0.36 µM | IC50 ([5]; Homo sapiens, A2780): 0.125 µM | Ratio [3]: 2.88

AU(TERPY) [listing 1 of 2 here]
IC50 ([2]; a2780): 0.37 µM | IC50 ([5]; a2780): 0.2 µM

AU(TERPY) [listing 2 of 2 here]
Ratio [3]: 1.23

AUCL3(EN2) [listing 1 of 2 here]
IC50 ([1]; a2780): 8.36 µM | IC50 ([2]; a2780): 17 µM

AUCL3(EN2) [listing 2 of 2 here]
Ratio [3]: 2.03

AUCL(DIEN) [listing 1 of 2 here]
IC50 [6]: 8.2 µM | IC50 ([2]; a2780): 18.7 µM

AUCL(DIEN) [listing 2 of 2 here]
Ratio [3]: 2.28

AUCYCLAM
IC50 [6]: 99 µM | IC50 ([4]; a2780): > 120 µM

AUPHEN [listing 1 of 2 here]
IC50 [7]: 3.49 µM | IC50 [8]: 3.8 µM

AUPHEN [listing 2 of 2 here]
Ratio [3]: 0.92

CISPLATIN [listing 1 of 2 here]
IC50 [9]: 14.2 µM | IC50 [10]: 1.22 µM | IC50 [11]: 2.3 µM

CISPLATIN [listing 2 of 2 here]
Ratio [3]: 11.6

[AuCl4]-
IC50 [12]: 11 µM

[Pt-(dien)Cl]Cl
IC50 [11]: 271 µM

[Pt-(en2)]Cl2
IC50 [11]: 1680 µM
